Results: ChEMBL document CHEMBL1153989, “Synthesis and antiviral activities of novel acylhydrazone derivatives targeting HIV-1 capsid protein” (Bioorg Med Chem Lett, 2009)
Values belong to the molecule of their own block, whether it stands above or below them.

Tests used:
[1] = Cytotoxicity against uninfected human CEM174 cells after 5 days by MTT assay; assay type: cell-based; conditions: read-out: TC50
Procedure, shortened: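 Uninfected CEM174 cells under the antiviral assay conditions (5 days, 37 °C, 5% CO₂, humidified) with compound dilutions. Proliferation read by MTT reduction. TC₅₀ is the concentration inhibiting proliferation by 50%.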

[2] = Therapeutic index, TC50 for human CEM174 cells to EC50 for SIV-induced syncytium; assay type: cell-based; conditions: read-out: TI
Procedure, shortened: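 Index calculated as TC₅₀ (MTT, uninfected CEM174, 5 days) divided by EC₅₀ (inhibition of SIV syncytium formation in CEM174 cells infected with 100 TCID₅₀ per well, 5 days, microscopic scoring).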

[3] = tested on: Simian immunodeficiency virus; test: Antiviral activity against SIV-induced syncytium in human CEM174 cells assessed as inhibition of virus-induced cytopathogenicity after 5 days; assay type: functional, organism-based; conditions: CEM174, 120 h
Procedure, shortened: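 CEM174 cells at 1 × 10⁵ cells/mL, infected with 100 TCID₅₀ SIV per well, with serial compound dilutions; 5 days at 37 °C, 5% CO₂, humidified. Syncytium (giant cell) formation scored by microscope. EC₅₀ is the concentration giving 50% protection against SIV cytopathogenicity. Indinavir at 1 × 10⁻⁶ mol/L served as positive control.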

[4] = molecular target: Structural capsid protein (Human immunodeficiency virus 1) (UniProt Q76129); test: Binding affinity to HIV1 capsid protein assessed as assembly rate at 40 uM by turbidity-based ultraviolet spectrophotometry
Sequence of Structural capsid protein (Human immunodeficiency virus 1) (Q76129 as listed by the source): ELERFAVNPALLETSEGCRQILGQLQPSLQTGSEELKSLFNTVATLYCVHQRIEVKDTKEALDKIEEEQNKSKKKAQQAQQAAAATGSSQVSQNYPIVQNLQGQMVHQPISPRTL

[5] = molecular target: Structural capsid protein (Human immunodeficiency virus 1) (UniProt Q76129); test: Binding affinity to HIV1 capsid protein assessed as decrease in assembly rate by turbidity-based ultraviolet spectrophotometry (RVb= 59.2+/-0.3 milliOD/min)
[6] = molecular target: Structural capsid protein (Human immunodeficiency virus 1) (UniProt Q76129); test: Binding affinity to HIV1 capsid protein assessed as assembly rate at 10 uM by turbidity-based ultraviolet spectrophotometry
[7] = molecular target: Structural capsid protein (Human immunodeficiency virus 1) (UniProt Q76129); test: Binding affinity to HIV1 capsid protein assessed as assembly rate at 20 uM by turbidity-based ultraviolet spectrophotometry

- EC50 [3]: 0.89 µM
SMILES: Cc1ccc(S(=O)(=O)N[C@@H](Cc2ccccc2)C(=O)NN=C2CCCCC2)cc1
- CC50 at 120 h [1]: 78.3 µM
- selectivity ratio [2]: 87.6

- EC50 [3]: 5.59 µM
SMILES: O=C(N/N=C/c1ccccc1)c1ccc([N+](=O)[O-])cc1
- CC50 at 120 h [1]: 29.6 µM
- selectivity ratio [2]: 5.3

- EC50 [3]: 0.95 µM
SMILES: O=S(=O)(N/N=C/c1ccccc1)c1ccc(Br)cc1
- CC50 at 120 h [1]: > 100 µM
- selectivity ratio [2]: > 105

SMILES: Cc1ccc(S(=O)(=O)N[C@@H](Cc2ccccc2)C(=O)N/N=C/c2ccc3c(c2)OCO3)cc1
- CC50 at 120 h [1]: > 100 µM
- Activity (milli optical density/minute) [4]: 2.5
- selectivity ratio [2]: > 588
- Activity (milli optical density/minute) [5]: 7.9
- Activity (milli optical density/minute) [6]: 13.2
- Activity (milli optical density/minute) [7]: 7.4
- EC50 [3]: 0.17 µM

SMILES: COc1ccc(C(=O)N[C@@H](Cc2ccccc2)C(=O)N/N=C/c2ccccc2)cc1
- CC50 at 120 h [1]: > 100 µM
- selectivity ratio [2]: > 500
- Activity (milli optical density/minute) [5]: 22.6
- EC50 [3]: 0.2 µM

SMILES: O=C(CNS(=O)(=O)c1ccc(Br)cc1)N/N=C/c1ccccc1
- CC50 at 120 h [1]: 92.8 µM
- selectivity ratio [2]: 284
- Activity (milli optical density/minute) [5]: 22.5
- EC50 [3]: 0.33 µM

SMILES: Cc1ccc(S(=O)(=O)N[C@@H](CO)C(=O)N/N=C/c2ccccc2)cc1
- CC50 at 120 h [1]: 5.19 µM
- selectivity ratio [2]: 3.2
- Activity (milli optical density/minute) [5]: 24.4
- EC50 [3]: 1.63 µM

- EC50 [3]: 2.8 µM
SMILES: Cc1ccc(S(=O)(=O)N[C@@H](Cc2ccccc2)C(=O)N/N=C/c2ccc(Cl)cc2)cc1
- CC50 at 120 h [1]: 9.4 µM
- selectivity ratio [2]: 3.4

- EC50 [3]: 31.1 µM
SMILES: COc1ccc(C(=O)N/N=C/c2ccccc2)cc1
- CC50 at 120 h [1]: > 100 µM
- selectivity ratio [2]: > 3.22

SMILES: COc1cc(/C=N/NC(=O)[C@H](Cc2ccccc2)NS(=O)(=O)c2ccc(C)cc2)ccc1O
- CC50 at 120 h [1]: > 100 µM
- Activity (milli optical density/minute) [4]: 7.7
- selectivity ratio [2]: > 476
- Activity (milli optical density/minute) [5]: 10.6
- Activity (milli optical density/minute) [6]: 14
- Activity (milli optical density/minute) [7]: 10.9
- EC50 [3]: 0.21 µM

- EC50 [3]: 3 µM
SMILES: O=C(N[C@@H](Cc1ccccc1)C(=O)N/N=C/c1ccccc1)c1ccc([N+](=O)[O-])cc1
- CC50 at 120 h [1]: 18.7 µM
- selectivity ratio [2]: 6.2

SMILES: O=S(=O)(c1ccc(Br)cc1)N1CCC(c2ccccc2)=N1
- CC50 at 120 h [1]: 38.2 µM
- selectivity ratio [2]: 382
- Activity (milli optical density/minute) [5]: 17.3
- EC50 [3]: 0.1 µM

SMILES: COc1ccc(C(=O)N[C@@H](CO)C(=O)N/N=C/c2ccccc2)cc1
- CC50 at 120 h [1]: 45.6 µM
- selectivity ratio [2]: 76
- Activity (milli optical density/minute) [5]: 21.7
- EC50 [3]: 0.6 µM

- EC50 [3]: 0.36 µM
SMILES: Cc1ccc(S(=O)(=O)N/N=C/c2ccccc2)cc1
- CC50 at 120 h [1]: 31.7 µM
- selectivity ratio [2]: 88.1

SMILES: COc1ccc(C(=O)NCC(=O)N/N=C/c2ccccc2)cc1
- CC50 at 120 h [1]: 63.8 µM
- selectivity ratio [2]: 31.9
- Activity (milli optical density/minute) [5]: 43.5
- EC50 [3]: 2 µM

- EC50 [3]: 1.32 µM
SMILES: CC(=O)Nc1ccc(S(=O)(=O)N[C@@H](CO)C(=O)N/N=C/c2ccccc2)cc1
- CC50 at 120 h [1]: > 100 µM
- selectivity ratio [2]: > 75.8

- EC50 [3]: 0.3 µM
SMILES: C/C(=N\NC(=O)[C@H](Cc1ccccc1)NS(=O)(=O)c1ccc(C)cc1)c1ccccc1
- CC50 at 120 h [1]: 21.2 µM
- selectivity ratio [2]: 70.7

- EC50 [3]: 0.65 µM
SMILES: CC(=O)Nc1ccc(S(=O)(=O)N/N=C/c2ccccc2)cc1
- CC50 at 120 h [1]: 40 µM
- selectivity ratio [2]: 61.5

- EC50 [3]: 2 µM
SMILES: O=C(N[C@@H](CO)C(=O)N/N=C/c1ccccc1)c1ccc([N+](=O)[O-])cc1
- CC50 at 120 h [1]: > 100 µM
- selectivity ratio [2]: > 50

SMILES: Cc1ccc(S(=O)(=O)N[C@@H](Cc2ccccc2)C(=O)N/N=C/c2ccccc2)cc1
- CC50 at 120 h [1]: 50 µM
- selectivity ratio [2]: 125
- Activity (milli optical density/minute) [5]: 18.9
- EC50 [3]: 0.4 µM

- EC50 [3]: 4.45 µM
SMILES: Cc1ccc(S(=O)(=O)N[C@@H](Cc2ccccc2)C(=O)N/N=C/c2ccccc2F)cc1
- CC50 at 120 h [1]: > 100 µM
- selectivity ratio [2]: > 22.5

- EC50 [3]: 0.27 µM
SMILES: Cc1ccc(S(=O)(=O)N[C@@H](Cc2ccccc2)C(=O)NN=C(c2ccccc2)c2ccccc2)cc1
- CC50 at 120 h [1]: > 100 µM
- selectivity ratio [2]: > 365

- EC50 [3]: 2.46 µM
SMILES: Cc1ccc(S(=O)(=O)N[C@@H](Cc2ccccc2)C(=O)N/N=C/c2ccco2)cc1
- CC50 at 120 h [1]: 99.8 µM
- selectivity ratio [2]: 40.6

SMILES: Cc1ccc(NC(=O)NCCSCc2ccc(CN(C)C)o2)cc1Cl
- Activity (milli optical density/minute) [5]: 33.4

- EC50 [3]: 0.4 µM
SMILES: C/C(=N\NC(=O)[C@H](Cc1ccccc1)NS(=O)(=O)c1ccc(C)cc1)c1cccc2ccccc12
- CC50 at 120 h [1]: 49.1 µM
- selectivity ratio [2]: 123

- EC50 [3]: 15.1 µM
SMILES: CC(=O)Nc1ccc(S(=O)(=O)NCC(=O)N/N=C/c2ccccc2)cc1
- CC50 at 120 h [1]: > 100 µM
- selectivity ratio [2]: > 6.6

- EC50 [3]: 36 µM
SMILES: O=C(N/N=C/c1ccccc1)[C@H](CO)NS(=O)(=O)c1ccc(Br)cc1
- CC50 at 120 h [1]: 80.2 µM
- selectivity ratio [2]: 2.2

- EC50 [3]: 1.03 µM
SMILES: O=C(CNC(=O)c1ccc([N+](=O)[O-])cc1)N/N=C/c1ccccc1
- CC50 at 120 h [1]: > 100 µM
- selectivity ratio [2]: > 97.1

SMILES: Cc1ccc(S(=O)(=O)NCC(=O)N/N=C/c2ccccc2)cc1
- CC50 at 120 h [1]: 83.5 µM
- selectivity ratio [2]: 55.7
- Activity (milli optical density/minute) [5]: 23.1
- EC50 [3]: 1.5 µM

- EC50 [3]: 0.52 µM
SMILES: O=[N+]([O-])c1ccc(S(=O)(=O)N2CCC(c3ccccc3)=N2)cc1
- CC50 at 120 h [1]: > 100 µM
- selectivity ratio [2]: > 192

SMILES: Cc1ccc(S(=O)(=O)N[C@@H](Cc2ccccc2)C(=O)N/N=C/c2ccc([N+](=O)[O-])cc2)cc1
- CC50 at 120 h [1]: 9.8 µM
- selectivity ratio [2]: 1.5
- Activity (milli optical density/minute) [5]: 31.9
- EC50 [3]: 6.64 µM

- EC50 [3]: 5.49 µM
SMILES: Cc1ccc(S(=O)(=O)N[C@@H](Cc2ccccc2)C(=O)N/N=C/c2ccc(Br)cc2)cc1
- CC50 at 120 h [1]: 82.5 µM
- selectivity ratio [2]: 15

SMILES: CC(=O)Nc1ccc(S(=O)(=O)N[C@@H](Cc2ccccc2)C(=O)N/N=C/c2ccccc2)cc1
- CC50 at 120 h [1]: > 100 µM
- selectivity ratio [2]: > 213
- Activity (milli optical density/minute) [5]: 20.8
- EC50 [3]: 0.47 µM

SMILES: Cc1ccc(/C=N/NC(=O)[C@H](Cc2ccccc2)NS(=O)(=O)c2ccc(C)cc2)cc1
- CC50 at 120 h [1]: > 100 µM
- selectivity ratio [2]: > 10.1
- Activity (milli optical density/minute) [5]: 46
- EC50 [3]: 9.93 µM

- EC50 [3]: 15.3 µM
SMILES: O=C(N/N=C/c1ccccc1)[C@H](Cc1ccccc1)NS(=O)(=O)c1ccc(Br)cc1
- CC50 at 120 h [1]: > 100 µM
- selectivity ratio [2]: > 6.5
